Consider one compound from ChEMBL document CHEMBL4613298, “GPBAR1 Activation by C6-Substituted Hyodeoxycholane Analogues Protect against Colitis” (ACS Med Chem Lett, 2020).

Active and inactive are the calls of the source. The rule behind the calls is not given here.

The target in data set [1] is T1, G-protein coupled bile acid receptor 1 (Homo sapiens) (UniProt Q8TDU6).
T1 sequence (whole entry): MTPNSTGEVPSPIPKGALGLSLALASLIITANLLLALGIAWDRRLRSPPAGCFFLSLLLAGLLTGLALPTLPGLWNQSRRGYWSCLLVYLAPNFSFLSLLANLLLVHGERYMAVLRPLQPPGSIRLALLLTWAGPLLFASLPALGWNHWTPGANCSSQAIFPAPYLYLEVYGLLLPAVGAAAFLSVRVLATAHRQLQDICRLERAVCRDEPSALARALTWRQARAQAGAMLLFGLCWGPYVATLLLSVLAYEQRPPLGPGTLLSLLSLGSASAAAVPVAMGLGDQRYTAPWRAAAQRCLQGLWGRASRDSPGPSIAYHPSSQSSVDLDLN
As to the kind of experiment: Transactivation of human GPBAR1 receptor expressed in HEK293T cells assessed as maximum receptor activation at 10 uM after 18 hrs by cAMP response element driven renilla-luciferase dual reporter gene assay relative to TLCA. It counts as functional, cell-based. Particulars: HEK-293T. The method in brief: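 HEK-293T cells transfected with GPBAR1 and a CRE-driven luciferase reporter, exposed to compound at 10 μM. Efficacy is maximal CRE transactivation as percent of that caused by TLCA (10 μM). One experiment, triplicate.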

Data set [2] addresses T2, Bile acid receptor (Homo sapiens) (UniProt Q96RI1).
T2 sequence (whole entry): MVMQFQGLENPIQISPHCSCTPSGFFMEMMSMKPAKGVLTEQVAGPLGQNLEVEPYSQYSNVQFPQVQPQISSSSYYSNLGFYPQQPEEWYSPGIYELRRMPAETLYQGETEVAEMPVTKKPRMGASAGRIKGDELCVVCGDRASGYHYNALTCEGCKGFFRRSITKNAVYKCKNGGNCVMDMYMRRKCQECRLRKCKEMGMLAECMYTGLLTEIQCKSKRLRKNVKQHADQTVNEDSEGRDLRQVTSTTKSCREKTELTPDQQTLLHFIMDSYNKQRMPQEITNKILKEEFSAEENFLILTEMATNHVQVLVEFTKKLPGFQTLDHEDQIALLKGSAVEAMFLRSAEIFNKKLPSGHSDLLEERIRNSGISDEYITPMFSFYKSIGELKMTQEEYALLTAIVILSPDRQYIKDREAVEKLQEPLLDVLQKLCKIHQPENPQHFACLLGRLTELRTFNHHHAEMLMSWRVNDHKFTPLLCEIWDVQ
As to the kind of experiment: Transactivation of FXR (unknown origin) expressed in HepG2 cells co-expressing pSG5RXR/pGL4.70 assessed as maximum receptor activation at 10 uM after 18 hrs by IR1 driven dual renilla-luciferase reporter gene assay relative to relative to CDCA. It counts as cell-based. An outline of the steps: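 FXR reporter assay in HepG2 cells transfected with FXR and an IR1-driven luciferase reporter, compound at 10 μM. Efficacy is maximal IR1 transactivation relative to CDCA (10 μM). One experiment, triplicate.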
For orientation: Reporter assays use an easily measured gene product as a stand-in for the process of interest.

Data set [3] is filed under the species Homo sapiens. As to the kind of experiment: Selectivity index, ratio of transactivation of human GPBAR1 receptor expressed in HEK293T cells assessed as maximum receptor activation at 10 uM to transactivation of human FXR (unknown origin) expressed in HepG2 cells co-expressing pSG5RXR/pGL4.70 assessed as maximum receptor activation at 10 uM. The class given is cell-based. The method in brief:
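Ratio of percent activity at GPBAR1 (HEK-293T, CRE-luciferase, 10 μM, vs TLCA 10 μM) to percent activity at FXR (HepG2, IR1-luciferase, 10 μM, vs CDCA 10 μM). Both taken from the same triplicate experiment.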

Data set [4] in a line: Aqueous solubility of compound in pH 7.4 PBS/MeOH at 10 mM after 24 hrs by LC-MS analysis. The class given is physicochemical. Particulars: buffer, pH 7.4, 24 h, 10000 µM.
The target of data set [5] is T1, G-protein coupled bile acid receptor 1 (Homo sapiens). In words: Agonist activity at GPBAR1 receptor in human THP1 cells assessed as reduction in LPS-induced IL-1beta expression at 10 uM after 18 hrs by RT-PCR analysis. It counts as cell-based. As to conditions: THP-1. An outline of the steps: (§1)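 THP1 monocytic/macrophage cells primed with LPS, then coincubated with or without test agent at 10 μM; expression of cytokine genes (IL-1β, IL-6, TNF-α, IL-10) measured.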

The target is the same in data set [6]. In words: Agonist activity at GPBAR1 receptor in human THP1 cells assessed as reduction in LPS-induced IL-6 expression at 10 uM after 18 hrs by RT-PCR analysis. The class given is cell-based. Particulars: THP-1. An outline of the steps:
as §1

For data set [7] the target is unchanged. As to the kind of experiment: Agonist activity at GPBAR1 receptor in human THP1 cells assessed as reduction in LPS-induced TNFalpha expression at 10 uM after 18 hrs by RT-PCR analysis. The class given is cell-based. As to conditions: THP-1. The method in brief:
as §1

The target is the same in data set [8]. As to the kind of experiment: Agonist activity at GPBAR1 receptor in LPS-stimulated human THP1 cells assessed as increase in IL-10 expression at 10 uM after 18 hrs by RT-PCR analysis. The class given is cell-based. Particulars: THP-1. The method in brief:
as §1

For data set [9], the system named is Mus musculus. As to the kind of experiment: Anti-colitis activity in Gpbar1 (+/+) TNBS-induced C57BL/6NCrl mouse model of colitis assessed as decrease in Clinical Disease activity index at 30 mg/kg, po. It counts as functional, organism-based. The method in brief: (§2)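 Gpbar1+/+ and Gpbar1–/– mice given TNBS alone or with test agent at 30 mg/kg; body weight change and CDAI followed over the colitis course; colon sections H&E stained (10× magnification); n = 5 per group.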

For data set [10], the system named is Mus musculus. In words: Antiinflammatory activity in Gpbar1 (+/+) TNBS-induced C57BL/6NCrl mouse model of colitis assessed as reduction in IL-6 mRNA expression at 30 mg/kg, po by RT-PCR analysis. The class given is functional, organism-based. The method in brief: (§3)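 Gpbar1+/+ and Gpbar1–/– mice given TNBS alone or with test agent at 30 mg/kg; colon samples analysed by RT-PCR for relative mRNA of Il-1β, Il-6, Tnf-α, Il-10 and Gpbar1.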

The test system of data set [11] is Mus musculus. In words: Antiinflammatory activity in Gpbar1 (+/+) TNBS-induced C57BL/6NCrl mouse model of colitis assessed as reduction in IL-1beta mRNA expression at 30 mg/kg, po by RT-PCR analysis. The class given is functional, organism-based. The method in brief: as §3
Data set [12] concerns Mus musculus. As to the kind of experiment: Antiinflammatory activity in Gpbar1 (+/+) TNBS-induced C57BL/6NCrl mouse model of colitis assessed as reduction in TNFalpha mRNA expression at 30 mg/kg, po by RT-PCR analysis. It counts as functional, organism-based. The method in brief:
as §3

Data set [13] has as its system Mus musculus. In words: Antiinflammatory activity in Gpbar1 (+/+) TNBS-induced C57BL/6NCrl mouse model of colitis assessed as increase in IL-10 mRNA expression at 30 mg/kg, po by RT-PCR analysis. It counts as functional, organism-based. The method in brief: as §3
The test system of data set [14] is Mus musculus. As to the kind of experiment: Effect on IL-6 mRNA expression in Gpbar1 deficient TNBS-induced C57BL/6NCrl mouse model of colitis harboring assessed as reduction in IL-6 mRNA expression at 30 mg/kg, po by RT-PCR analysis. It counts as functional, organism-based. The method in brief:
as §3

The test system of data set [15] is Mus musculus. As to the kind of experiment: Effect on IL-1beta mRNA expression in Gpbar1 deficient TNBS-induced C57BL/6NCrl mouse model of colitis harboring […] expression at 30 mg/kg, po by RT-PCR analysis. The class given is functional, organism-based. The method in brief:
as §3

Data set [16] deals with Mus musculus. In words: Effect on TNFalpha mRNA expression in Gpbar1 deficient TNBS-induced C57BL/6NCrl mouse model of colitis harboring […] expression at 30 mg/kg, po by RT-PCR analysis. It counts as functional, organism-based. An outline of the steps: as §3
Data set [17] relates to Mus musculus. As to the kind of experiment: Effect on IL-10 mRNA expression in Gpbar1 deficient TNBS-induced C57BL/6NCrl mouse model of colitis harboring […] expression at 30 mg/kg, po by RT-PCR analysis. The class given is functional, organism-based. The method in brief: as §3
For data set [18], the system named is Mus musculus. As to the kind of experiment: Anti-colitis activity in Gpbar1 (+/+) TNBS-induced C57BL/6NCrl mouse model of colitis assessed as effect on body weight loss at 30 mg/kg, po. The class given is functional, organism-based. The method in brief:
as §2

Data set [19] concerns Mus musculus. As to the kind of experiment: Anti-colitis activity in Gpbar1 (+/+) TNBS-induced C57BL/6NCrl mouse model of colitis assessed as colon damage at 30 mg/kg, po by H and E staining analysis. It counts as functional, organism-based. An outline of the steps:
as §2

Data set [20] has as its system Mus musculus. As to the kind of experiment: Anti-colitis activity in Gpbar1 (-/-) TNBS-induced C57BL/6NCrl mouse model of colitis assessed as decrease in Clinical Disease activity index at 30 mg/kg, po. It counts as functional, organism-based. An outline of the steps: as §2
The test system of data set [21] is Mus musculus. As to the kind of experiment: Anti-colitis activity in Gpbar1 (-/-) TNBS-induced C57BL/6NCrl mouse model of colitis assessed as effect on body weight loss at 30 mg/kg, po. It counts as functional, organism-based. An outline of the steps:
as §2

Data set [22] concerns Mus musculus. As to the kind of experiment: Anti-colitis activity in Gpbar1 (-/-) TNBS-induced C57BL/6NCrl mouse model of colitis assessed as colon damage at 30 mg/kg, po by H and E staining analysis. It counts as functional, organism-based. The method in brief: as §2

`CC[C@]1(O)C[C@H]2[C@@H]3CC[C@H]([C@H](C)CC#N)[C@@]3(C)CC[C@@H]2[C@@]2(C)CC[C@@H](O)C[C@@H]12`: the values for the max activation in data set [1] and in data set [2] were 101% and 12.3%, respectively. For the same compound, the Selectivity Index in data set [3] was determined as 8.2. The solubility entry in data set [4] was “Soluble”. Moreover, the outcome in [5], in data set [6], in data set [7], in data set [8], in data set [9] and in data set [10] was Active. In addition, the outcome in data set [11], in data set [12], in [13], in data set [18] and in [19] was Active. Also, the outcome in data set [14], in data set [15], in [16], in [17], in data set [20] and in [21] was inactive. Also, the outcome in data set [22] was inactive.
